This note sets out measurements from ChEMBL document CHEMBL2034852, “Flacourtosides A-F, phenolic glycosides isolated from Flacourtia ramontchi” (J Nat Prod, 2012).

Data set [1] is described as follows: Inhibition of Dengue virus NS5 polymerase assessed as inhibition of radiolabeled guanosine incorporation into homopolymeric cytosine RNA template by liquid scintillation counting. The gist of the method:
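DENV-2 NS5 polymerase, produced and purified by a prior method, assayed by radiolabeled guanosine incorporation on a homopolymeric cytosine RNA template. IC50 fitted by % enzyme activity = 100/[…], with I the inhibitor concentration; 3′-deoxy-GTP served as reference.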

Data set [2] can be described thus: (§1) Cytotoxicity against African green monkey Vero cells after 6 to 7 days by MTS assay. The note with it: chlorocebus sabaeus, Vero cells. In kind it is cell-based. The essentials:
(§2)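 Vero cells (subcultured 1:4, grown 7 days) seeded at 25 000 cells per well with serial compound dilutions in MEM Rega3 with 2% FCS, L-glutamine and bicarbonate. Incubated 6−7 days at 37 °C, 5% CO2. Medium then replaced with 5% MTS in phenol red-free medium for 1.5 h, A498 read. CC50 taken from dose−response curves as % of controls; multiple independent experiments.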
A general note: Formazan colour is commonly taken as a measure of viable cells.

Another data set has as its system Chikungunya virus. In words: Antiviral activity against Chikungunya virus infected in Vero cells assessed as inhibition of virus-induced cytopathic effect after 6 to 7 days by MTS assay. The data set is classed as functional, cell-based.
The next data set concerns Vero. Described as §1. The data set is classed as cell-based. The note with it: chlorocebus sabaeus, vero. The essentials: as §2

What is called pIC50 is the IC50 on a negative log10 scale, so that one unit is a factor of ten. By CC50 is commonly meant the concentration giving 50% cytotoxicity.

SMILES strings stand for the structures. pIC50: −log10 of the molar value. Active and inactive are the calls of the source. No cut-off for these calls is given here.

For `C=C(C)[C@@H]1CC[C@]2(C(=O)O)CC[C@]3(C)[C@H](CC[C@@H]4[C@@]5(C)CC[C@H](OC(=O)/C=C/c6ccc(O)c(O)c6)C(C)(C)[C@@H]5CC[C@]43C)[C@@H]12`, the pIC50 in data set [1] is 6.07. Besides, the midpoint of cytotoxicity in data set [2], the CC50, lay at 6.9 µM. In the case of `Nc1nc2c(ncn2[C@@H]2O[C@H](COP(=O)(O)OP(=O)(O)OP(=O)(O)O)C[C@H]2O)c(=O)[nH]1`, the pIC50 in data set [1] was 7.70. For `O=Cc1cc(O)ccc1O[C@@H]1O[C@H](COC(=O)c2ccccc2)[C@@H](O)[C@H](O)[C@H]1O` [FLACOURTOSIDE B], in data set [1], the pIC50 is 4.15. Further, the result with Chikungunya virus was inactive. In the case of `O=Cc1cc(O)ccc1O[C@@H]1O[C@H](COC(=O)c2ccccc2)[C@@H](O)[C@H](O[C@@H]2O[C@H](COC(=O)c3ccccc3)[C@@H](O)[C@H](O)[C@H]2O)[C@H]1O` [FLACOURTOSIDE C], the pIC50 in data set [1] is 4.62. The outcome in the data set with Chikungunya virus was inactive. In the case of `O=C(OC[C@H]1O[C@@H](Oc2ccc(O)cc2COC(=O)C2(O)CC(=O)[C@@H](O)[C@@H](O)[C@H]2O)[C@H](OC(=O)c2ccccc2)[C@@H](O)[C@@H]1O)c1ccccc1` (some centres undefined) [FLACOURTOSIDE D], in data set [1], the pIC50 is 4.45. Besides, the outcome in the data set on Chikungunya virus was inactive. In the case of `O=C(OC[C@H]1O[C@@H](Oc2ccc(O)cc2COC(=O)[C@@]2(O)[C@H](O)C=CC(=O)[C@@H]2O)[C@H](O)[C@@H](OC(=O)c2ccccc2)[C@@H]1O)c1ccccc1` [FLACOURTOSIDE E], the pIC50 in data set [1] was 4.87. In addition, the Activity result in the data set on Vero was “Non-toxic”. Further, the outcome in the data set with Chikungunya virus was inactive. Regarding `O=C(OC[C@H]1O[C@@H](Oc2ccc(O)cc2COC(=O)[C@@]2(O)[C@H](O)C=CC(=O)[C@@H]2OC(=O)c2ccccc2)[C@H](OC(=O)c2ccccc2)[C@@H](O)[C@@H]1O)c1ccccc1` [FLACOURTOSIDE F], in data set [1], the pIC50 is 4.40. For the same molecule, the outcome in the data set on Chikungunya virus was inactive. With `O=C(OC[C@H]1O[C@@H](Oc2ccc(O)cc2COC(=O)c2ccccc2O)[C@H](O)[C@@H](O)[C@@H]1O)c1ccccc1` [ITOSIDE H], the pIC50 in data set [1] is 4.42.

In the case of `O=C(OC[C@H]1O[C@@H](Oc2ccc(O)cc2CO)[C@H](O)[C@@H](O)[C@@H]1O)c1ccccc1` [POLIOTHYRSOSIDE], the pIC50 in data set [1] was < 4.30. Consider `O=C(OC[C@H]1O[C@@H](Oc2ccc(O)cc2COC(=O)c2cccc(O)c2O)[C@H](OC(=O)c2ccccc2)[C@@H](O)[C@@H]1O)c1ccccc1` [SCOLOCHINENOSIDE D], for which the pIC50 in data set [1] was 5.02. Also, in the data set with Vero, the Activity entry is given as “Non-toxic”. Consider `O=C(OC[C@H]1O[C@@H](Oc2ccc(O)cc2COC(=O)[C@@]2(O)[C@H](O)C=CC(=O)[C@@H]2O)[C@H](OC(=O)c2ccccc2)[C@@H](O)[C@@H]1O)c1ccccc1` [XYLOSMIN], for which the pIC50 in data set [1] is 4.61.
